According to ChEMBL document CHEMBL4373696, “Probing the Existence of a Metastable Binding Site at the β2-Adrenergic Receptor with Homobivalent Bitopic Ligands” (J Med Chem, 2019):

Key:
[1] = target: T1, Beta-2 adrenergic receptor (Homo sapiens, UniProt P07550); test: Antagonist activity at beta2 adrenergic receptor (unknown origin) stably expressed in HEK293 cell membranes assessed as inhibition of isoproterenol-induced cAMP production preincubated for 15 mins followed by isoproterenol addition and measured after 30 mins by TR-FRET assay; type: functional, cell-based
T1 sequence (P07550 whole entry): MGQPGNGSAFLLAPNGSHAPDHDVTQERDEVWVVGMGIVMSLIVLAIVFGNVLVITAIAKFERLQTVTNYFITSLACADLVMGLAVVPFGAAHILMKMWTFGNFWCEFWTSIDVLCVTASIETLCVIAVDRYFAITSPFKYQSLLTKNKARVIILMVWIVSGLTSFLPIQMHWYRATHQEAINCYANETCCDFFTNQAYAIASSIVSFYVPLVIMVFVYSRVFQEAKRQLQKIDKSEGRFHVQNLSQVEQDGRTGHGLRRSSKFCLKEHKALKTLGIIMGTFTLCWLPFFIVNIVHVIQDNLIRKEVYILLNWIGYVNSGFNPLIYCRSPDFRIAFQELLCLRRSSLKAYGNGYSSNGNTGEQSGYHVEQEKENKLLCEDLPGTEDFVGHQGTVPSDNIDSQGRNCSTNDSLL

[2] = target: T2, Beta-1 adrenergic receptor (Homo sapiens, UniProt P08588); test: Displacement of [3H]DHA from beta1 adrenergic receptor (unknown origin) stably expressed in HEK293 cell membranes measured after 90 mins by scintillation counting analysis
T2 sequence (P08588 whole entry): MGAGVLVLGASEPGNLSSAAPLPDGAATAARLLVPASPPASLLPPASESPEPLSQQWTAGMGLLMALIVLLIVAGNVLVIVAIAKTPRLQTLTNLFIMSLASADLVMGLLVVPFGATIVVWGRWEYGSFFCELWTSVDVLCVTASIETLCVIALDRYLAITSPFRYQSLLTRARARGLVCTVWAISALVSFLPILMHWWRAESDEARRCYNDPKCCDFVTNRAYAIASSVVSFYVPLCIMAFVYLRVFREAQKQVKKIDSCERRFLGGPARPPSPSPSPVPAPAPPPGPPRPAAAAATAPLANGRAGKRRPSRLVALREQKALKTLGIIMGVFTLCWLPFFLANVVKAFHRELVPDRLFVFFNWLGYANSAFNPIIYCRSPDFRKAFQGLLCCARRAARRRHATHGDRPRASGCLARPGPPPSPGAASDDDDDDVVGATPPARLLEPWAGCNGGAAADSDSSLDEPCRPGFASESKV

[3] = organism: Homo sapiens; test: Selectivity ratio of Ki for displacement of [3H]DHA from beta1 adrenergic receptor (unknown origin) stably expressed in HEK293 cell membranes to displacement of [3H]DHA from beta2 adrenergic receptor (unknown origin) stably expressed in HEK293 cell membranes
[4] = target: T2, Beta-1 adrenergic receptor; test: Antagonist activity at beta1 adrenergic receptor (unknown origin) stably expressed in HEK293 cell membranes assessed as inhibition of isoproterenol-induced cAMP production preincubated for 15 mins followed by isoproterenol addition and measured after 30 mins by TR-FRET assay; type: cell-based
In short: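 Membranes from HEK293 cells stably overexpressing β1AR; ligand's blockade of isoproterenol-stimulated cAMP production measured; pIC50 as mean ± SEM from 3-8 independent experiments run in duplicate.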

[5] = target: T1, Beta-2 adrenergic receptor; test: Antagonist activity at beta2 adrenergic receptor (unknown origin) expressed in HEK293 cell assessed as inhibition of isoproterenol-induced cAMP production preincubated for 15 mins followed by isoproterenol addition and measured after 15 mins; type: functional, cell-based
[6] = organism: Homo sapiens; test: Selectivity ratio of IC50 for antagonist activity at beta1 adrenergic receptor (unknown origin) stably expressed in HEK293 cell membranes to IC50 for antagonist activity at beta2 adrenergic receptor (unknown origin) stably expressed in HEK293 cell membranes; type: cell-based
[7] = target: T1, Beta-2 adrenergic receptor; test: Displacement of [3H]DHA from beta2 adrenergic receptor (unknown origin) stably expressed in HEK293 cell membranes measured after 90 mins by scintillation counting analysis

CCCNC(=O)NCCCc1ccccc1OC[C@@H](O)CNC(C)C
IC50 [1]: 85.1 nM

CCCC(=O)NCCNC(=O)CCCc1ccccc1OC[C@@H](O)CNC(C)C
IC50 [1]: 64.6 nM

COc1ccccc1CCCC(=O)NCCNC(=O)CCCc1ccccc1OC[C@@H](O)CNC(C)C
IC50 [1]: 3.89 nM

CC(C)NC[C@H](O)COc1ccccc1CC(=O)NCCNC(=O)Cc1ccccc1OC[C@@H](O)CNC(C)C
IC50 [1]: 2630 nM | Ki [2]: 2570 nM | Ratio Ki [3]: 5.5 | IC50 [4]: 11000 nM | IC50 [5]: 214 nM | Ratio IC50 [6]: 4.1 | Ki ([7]; read-out: pKi (converted)): 468 nM

CC(C)NC[C@H](O)COc1ccccc1CCCCCCCCCCc1ccccc1OC[C@@H](O)CNC(C)C
IC50 [1]: 3.8 nM | Ki [2]: 1.82 nM | Ratio Ki [3]: 1.2 | IC50 [4]: 11.2 nM | IC50 [5]: 13.8 nM | Ratio IC50 [6]: 2.9 | Ki ([7]; read-out: pKi (converted)): 1.51 nM

CC(C)NC[C@H](O)COc1ccccc1CCCNC(=O)NCCCc1ccccc1
IC50 [1]: 14.1 nM

CC(C)NC[C@H](O)COc1ccccc1CCC(=O)NCCCNC(=O)CCc1ccccc1OC[C@@H](O)CNC(C)C
IC50 [1]: 8.32 nM | IC50 [4]: 1780 nM | Ratio IC50 [6]: 214

CC(C)NC[C@H](O)COc1ccccc1CCCC(=O)NCCCCNC(=O)CCCc1ccccc1OC[C@@H](O)CNC(C)C
IC50 [1]: 11.2 nM | IC50 [4]: 182 nM | Ratio IC50 [6]: 16.2

CC(C)NC[C@H](O)COc1ccccc1CCCC(=O)NCCNC(=O)CCCc1ccccc1OC[C@@H](O)CNC(C)C
IC50 [1]: 6.61 nM | Ki [2]: 8.91 nM | Ratio Ki [3]: 11.8 | IC50 [4]: 26.3 nM | IC50 [5]: 1.55 nM | Ratio IC50 [6]: 4 | Ki [7]: 1.29 nM | Ki ([7]; read-out: pKi (converted)): 0.759 nM

CC(C)NC[C@H](O)COc1ccccc1CCCC(=O)NCCNC(=O)CCCc1ccccc1
IC50 [1]: 5.89 nM

CC(C)NC[C@H](O)COc1ccccc1CCCCCNC(=O)NCCCCCc1ccccc1OC[C@@H](O)CNC(C)C
IC50 [1]: 1.74 nM | IC50 [4]: 5.62 nM | Ratio IC50 [6]: 3.2

CC(C)NC[C@H](O)COc1ccccc1CCCC(=O)NCCCNC(=O)CCCc1ccccc1OC[C@@H](O)CNC(C)C
IC50 [1]: 6.46 nM | IC50 [4]: 28.2 nM | Ratio IC50 [6]: 4.3

CC(C)NC[C@H](O)COc1ccccc1CCCNC(=O)NCCCc1ccccc1OC[C@@H](O)CNC(C)C
IC50 [1]: 7.59 nM | Ki [2]: 44.7 nM | Ratio Ki [3]: 38 | IC50 [4]: 372 nM | IC50 [5]: 1.58 nM | Ratio IC50 [6]: 49.2 | Ki [7]: 1.91 nM | Ki ([7]; read-out: pKi (converted)): 1.17 nM

CC(C)NC[C@@H](O)COc1ccccc1CCCC(=O)NCCNC(=O)CCCc1ccccc1OC[C@H](O)CNC(C)C
IC50 [1]: 214 nM | IC50 [4]: 4470 nM | Ratio IC50 [6]: 20.9

CC(C)NC[C@H](O)COc1ccccc1CCCCCCc1ccccc1OC[C@@H](O)CNC(C)C
IC50 [1]: 3.8 nM | Ki [2]: 6.46 nM | Ratio Ki [3]: 6.76 | IC50 [4]: 27.5 nM | IC50 [5]: 3.24 nM | Ratio IC50 [6]: 7.2 | Ki ([7]; read-out: pKi (converted)): 0.955 nM

CC(C)NC[C@H](O)COc1ccccc1CCC(=O)NCCNC(=O)CCc1ccccc1OC[C@@H](O)CNC(C)C
IC50 [1]: 75.9 nM | Ki [2]: 269 nM | Ratio Ki [3]: 22.9 | IC50 [4]: 2040 nM | IC50 [5]: 3.31 nM | Ratio IC50 [6]: 26.5 | Ki ([7]; read-out: pKi (converted)): 11.7 nM

CC(C)NC[C@H](O)COc1ccccc1CCCCNC(=O)NCCCCc1ccccc1OC[C@@H](O)CNC(C)C
IC50 [1]: 1.58 nM | Ki [2]: 3.98 nM | Ratio Ki [3]: 10.5 | IC50 [4]: 14.5 nM | IC50 [5]: 1.78 nM | Ratio IC50 [6]: 9.2 | Ki ([7]; read-out: pKi (converted)): 0.38 nM

CC(C)NC[C@H](O)COc1ccccc1CCn1cc(CNCc2cn(CCc3ccccc3OC[C@@H](O)CNC(C)C)nn2)nn1
IC50 [1]: 4.68 nM | Ki [2]: 2.88 nM | Ratio Ki [3]: 3.24 | IC50 [4]: 19.5 nM | IC50 [5]: 2.04 nM | Ratio IC50 [6]: 4.2 | Ki ([7]; read-out: pKi (converted)): 0.891 nM

CC(C)NC[C@H](O)COc1ccccc1CCNC(=O)NCCc1ccccc1OC[C@@H](O)CNC(C)C
IC50 [1]: 16.2 nM | Ki [2]: 19.5 nM | Ratio Ki [3]: 5.62 | IC50 [4]: 126 nM | IC50 [5]: 2.19 nM | Ratio IC50 [6]: 7.7 | Ki ([7]; read-out: pKi (converted)): 3.47 nM

CC(C)NC[C@H](O)COc1ccccc1CCCCCCCCc1ccccc1OC[C@@H](O)CNC(C)C
IC50 [1]: 2.34 nM | Ki [2]: 4.17 nM | Ratio Ki [3]: 5.25 | IC50 [4]: 20 nM | IC50 [5]: 5.25 nM | Ratio IC50 [6]: 8.6 | Ki ([7]; read-out: pKi (converted)): 0.794 nM

CC(C)NC[C@H](O)COc1ccccc1CCCn1cc(CNCc2cn(CCCc3ccccc3OC[C@@H](O)CNC(C)C)nn2)nn1
IC50 [1]: 2.88 nM | Ki [2]: 1.1 nM | Ratio Ki [3]: 2.51 | IC50 [4]: 4.68 nM | IC50 [5]: 1.2 nM | Ratio IC50 [6]: 1.6 | Ki ([7]; read-out: pKi (converted)): 0.437 nM

CC(C)NC[C@H](O)COc1ccccc1Cn1cc(CNCc2cn(Cc3ccccc3OC[C@@H](O)CNC(C)C)nn2)nn1
IC50 [1]: 64.6 nM | Ki [2]: 83.2 nM | Ratio Ki [3]: 5.37 | IC50 [4]: 490 nM | IC50 [5]: 6.31 nM | Ratio IC50 [6]: 7.6 | Ki ([7]; read-out: pKi (converted)): 15.5 nM

COc1ccccc1CCCNC(=O)NCCCc1ccccc1OC[C@@H](O)CNC(C)C
IC50 [1]: 13.8 nM

CC(C)NC[C@H](O)COc1ccccc1CCCCCCCCCCCCc1ccccc1OC[C@@H](O)CNC(C)C
IC50 [1]: 6.92 nM | Ki [2]: 1.26 nM | Ratio Ki [3]: 1.1 | IC50 [4]: 13.8 nM | IC50 [5]: 25.7 nM | Ratio IC50 [6]: 2 | Ki ([7]; read-out: pKi (converted)): 1.15 nM

CC(C)NC[C@H](O)COc1ccccc1OCCOCCOCCOc1ccccc1OC[C@@H](O)CNC(C)C
IC50 [1]: 74.1 nM | IC50 [4]: 97.7 nM | Ratio IC50 [6]: 1.3

CC(C)NC[C@H](O)COc1ccccc1OCCOCCOc1ccccc1OC[C@@H](O)CNC(C)C
IC50 [1]: 46.8 nM | IC50 [4]: 234 nM | Ratio IC50 [6]: 5

CC(C)NC[C@H](O)COc1ccccc1-n1cc(CNCc2cn(-c3ccccc3OC[C@@H](O)CNC(C)C)nn2)nn1
IC50 [1]: 170 nM | Ki [2]: 479 nM | Ratio Ki [3]: 12.3 | IC50 [4]: 3630 nM | IC50 [5]: 12 nM | Ratio IC50 [6]: 21.4 | Ki ([7]; read-out: pKi (converted)): 38.9 nM
